Test results from ChEMBL document CHEMBL4138245, “Design and synthesis of novel quinacrine-[1,3]-thiazinan-4-one hybrids for their anti-breast cancer activity” (Eur J Med Chem, 2018).
Active and inactive are the calls of the source. The rule behind the calls is not given here.

Legend:
MDA-MB-468 [1] = experiment: Antiproliferative activity against human MDA-MB-468 cells after 48 hrs by SRB assay; format: functional, cell-based; conditions: MDA-MB-468, 48 h
How it was run: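 SRB assay: 5,000-10,000 cells/well plated, 24 h at 37 °C/5% CO2 before drug; seven concentrations from 100 μM down (two- to ten-fold serial dilutions, DMSO ≤0.1% final) for 48 h; TCA fixation (10% final, 60 min, 4 °C), 0.4% SRB in 1% acetic acid, solubilized in 10 mM Tris base, absorbance 515-564 nm; growth = (Ti−Tz)/(C−Tz)×100; IC50 from sigmoidal variable-slope fit; triplicates, ≥2 independent experiments.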

MCF7 [2] = experiment: Potency index, ratio of cisplatin IC50 to compound IC50 for antiproliferative activity against human MCF7 cells; format: functional
BT-474 = experiment: Antiproliferative activity against human BT474 cells assessed as compound concentration required to show complete inhibition of cell viability up to 96 hrs by SRB assay; format: functional
MDA-MB-468 [3] = experiment: Antiproliferative activity against human MDA-MB-468 cells assessed as compound concentration required to show complete inhibition of cell viability up to 96 hrs by SRB assay; format: functional
184B5 [4] = experiment: Antiproliferative activity against human 184B5 cells assessed as compound concentration required to show complete inhibition of cell viability up to 96 hrs by SRB assay; format: cell-based; conditions: 184b5, 96 h
MCF7 [5] = experiment: Cell cycle arrest in human MCF7 cells assessed as accumulation at sub-G1 phase at 2 uM after 48 hrs by propidium iodide staining based flow cytometry; format: functional
How it was run: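 MCF7, MDA-MB231 and non-cancer 184B5 breast cells exposed to 2 μM for 48 h, then cell-cycle analysis by flow cytometry; duplicates, repeated three times.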

MCF7 [6] = experiment: Cell cycle arrest in human MCF7 cells assessed as DNA content at 2 uM after 12 hrs by BrdU incorporation assay (reference value: 20.7%); format: functional
MDA-MB-231 = experiment: Inhibition of DNA replication in human MDA-MB-231 cells assessed as EdU incorporation at 2 uM pretreated for 48 hrs followed by EdU addition at final 45 mins of 48 hrs incubation time (reference value: 45 to 63%); format: functional; set-up: scale not given: the % may be the effect or the level left
184B5 [7] = experiment: Inhibition of DNA replication in human 184B5 cells assessed as EdU incorporation at 2 uM pretreated for 48 hrs followed by EdU addition at final 45 mins of 48 hrs incubation time (reference value: 55%); format: cell-based; set-up: scale not given: the % may be the effect or the level left; conditions: 184b5, 48 h
MCF7 [8] = experiment: Downregulation of Cyclin-B protein expression in human MCF7 cells at 2 uM after 24 to 72 hrs by Western blot method; format: functional, cell-based
[9] = target: Serine/threonine-protein kinase mTOR (Homo sapiens) (UniProt P42345); experiment: Inhibition of mTOR phosphorylation at S2448 residue in human MCF7 cells at 2 uM after 6 hrs by Western blot method; format: cell-based
[10] = target: Serine/threonine-protein kinase mTOR (Homo sapiens) (UniProt P42345); experiment: Inhibition of mTOR pathway in human MCF7 cells assessed as reduction in S6K phosphorylation at Ser371 residue at 2 uM after 6 to 24 hrs by Western blot method; format: cell-based
[11] = Selectivity index, ratio of compound concentration for cell killing activity in human 184B5 cells to compound concentration for cell killing activity in human MDA-MB-453 cells; format: toxicity, cell-based; conditions: 184B5 cells versus MDA-MB-453 cells, read-out: Selectivity Index
[12] = Selectivity index, ratio of compound concentration for cell killing activity in human 184B5 cells to compound concentration for cell killing activity in human MDA-MB-468 cells; format: toxicity, cell-based; conditions: 184B5 cells versus MDA-MB-468 cells, read-out: Selectivity Index

IC50 (MDA-MB-468 [1]): 1.73 µM | Activity (184B5 [7]): 52% | inhibition [9]: Active | inhibition [10]: inactive
Compound: COc1ccc2nc3cc(Cl)ccc3c(NCCCN3C(=O)CCSC3c3cccs3)c2c1 (centres undefined)
Ratio IC50 (MCF7 [2]): 37.3 | Activity (BT-474): 1 µM | Activity (MDA-MB-468 [3]): 2 µM | Activity (184B5 [4]): 6 µM | Activity (MCF7 [5]): Active | Activity (MCF7 [6]): 8.7% | Activity (MDA-MB-231): 10% | Activity (MCF7 [8]): Active | selectivity ratio [11]: 3 to 6 | selectivity ratio [12]: 3 to 6
